Assay [1] has as its target T1, Phosphodiesterase 1 (Homo sapiens, UniProt P54750+Q01064+Q14123). Put plainly: Inhibitory activity against calmodulin-dependent Phosphodiesterase was reported. The format is protein assay, Canis lupus familiaris. An outline of the steps:
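Calmodulin-dependent cAMP phosphodiesterase, 8-[3H]-cAMP substrate. Tritiated AMP converted to adenosine with snake venom 5'-nucleotidase. Nucleosides separated from substrate on Dowex anion exchanger, eluted with 3 mM acetic acid. Basal calmodulin-independent activity measured with 1 mM EGTA. Compounds in DMSO at several concentrations. IC50 against calmodulin-dependent activity, mean of triplicates ± standard error.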

Assay [2] has as its target T1, Phosphodiesterase 1. Put plainly: Antagonistic potency against calmodulin-dependent cyclic AMP phosphodiesterase relative to 4-Iodotamoxifen. Format: functional. The conditions noted are these: Canis lupus familiaris.
Assay [3] concerns the target Estrogen receptor (Rattus norvegicus) (UniProt P06211+Q62986).
Assay [4] concerns the target T1, Phosphodiesterase 1. Nature of the assay: Antagonistic potency against calmodulin-dependent cyclic AMP phosphodiesterase relative to Idoxifene. Format: functional. The conditions noted are these: Canis lupus familiaris.

SMILES strings stand for the structures.

With `CC/C(=C(\c1ccc(I)cc1)c1ccc(OCCN(C)C)cc1)c1ccccc1`, the half-inhibitory concentration (IC50) on Phosphodiesterase 1 [1] stood at 2300 nM. The same compound yielded a Relative potency at Phosphodiesterase 1 [2] of 1. This compound displayed a Binding affinity in assay [3] of 8.

`CC/C(=C(\c1ccc(I)cc1)c1ccc(OCCN2CCCC2)cc1)c1ccccc1` [IDOXIFENE] had an IC50 at Phosphodiesterase 1 [1] of 1500 nM.

`CC/C(=C(\c1ccc(I)cc1)c1ccc(OCCCCCCCCN(C)C)cc1)c1ccccc1` yielded an IC50 at Phosphodiesterase 1 [1] of 300 nM. The compound also came in with a Relative potency on Phosphodiesterase 1 [2] of 7.7. Besides, the Binding affinity in assay [3] was determined as 2.

For `CC/C(=C(\c1ccc(I)cc1)c1ccc(OCCCCCCCCCCN2CCCC2)cc1)c1ccccc1`, on Phosphodiesterase 1 [4], the Relative potency was 0.9. The compound also came in with an IC50 against Phosphodiesterase 1 [1] of 1600 nM. Besides, the Binding affinity in assay [3] amounted to 0.4.

Regarding `CC/C(=C(\c1ccc(I)cc1)c1ccc(OCCCCN2CCCC2)cc1)c1ccccc1`, at Phosphodiesterase 1 [4], the Relative potency turned out to be 1.5. At Phosphodiesterase 1 [1], this compound registered an IC50 of 1000 nM. In assay [3], the Binding affinity amounted to 9.

`CC/C(=C(\c1ccc(I)cc1)c1ccc(OCCCCCN(C)C)cc1)c1ccccc1`: the half-maximal inhibitory concentration (IC50) on Phosphodiesterase 1 [1] is 600 nM. This compound also gave a Relative potency at Phosphodiesterase 1 [2] of 3.8. Moreover, in assay [3], the Binding affinity turned out to be 6.

On Phosphodiesterase 1 [1], `CC/C(=C(\c1ccc(I)cc1)c1ccc(OCCCCN(C)C)cc1)c1ccccc1` showed an IC50 of 2200 nM. The Relative potency at Phosphodiesterase 1 [2] was determined as 1.1. The Binding affinity in assay [3] is 25.

`CC/C(=C(\c1ccc(I)cc1)c1ccc(OCCCCCCCN2CCCC2)cc1)c1ccccc1` gave a Relative potency on Phosphodiesterase 1 [4] of 7.5. At Phosphodiesterase 1 [1], this compound displayed a half-inhibitory concentration (IC50) of 200 nM. The compound also came in with a Binding affinity in assay [3] of 3.

On Phosphodiesterase 1 [1], `CC/C(=C(\c1ccc(I)cc1)c1ccc(OCCCCCCN(C)C)cc1)c1ccccc1` showed a 50% inhibitory concentration (IC50) of 400 nM. In addition, the Relative potency on Phosphodiesterase 1 [2] turned out to be 5.8. For the same compound, the Binding affinity in assay [3] came out at 8.

At Phosphodiesterase 1 [4], `CC/C(=C(\c1ccc(I)cc1)c1ccc(OCCCCCCCCN2CCCC2)cc1)c1ccccc1` yielded a Relative potency of 7.5. The IC50 on Phosphodiesterase 1 [1] amounted to 200 nM. The Binding affinity in assay [3] worked out at 3.5.

For `CC/C(=C(\c1ccc(I)cc1)c1ccc(OCCCN2CCCC2)cc1)c1ccccc1`, the Relative potency on Phosphodiesterase 1 [4] is 1.4. Further, at Phosphodiesterase 1 [1], the IC50 is 1100 nM. Besides, in assay [3], the Binding affinity was 23.

Turning to `CC/C(=C(\c1ccc(I)cc1)c1ccc(OCCCCCN2CCCC2)cc1)c1ccccc1`, the Relative potency on Phosphodiesterase 1 [4] stood at 1.9. The compound further displayed an IC50 against Phosphodiesterase 1 [1] of 800 nM. The compound further registered a Binding affinity in assay [3] of 8.

Turning to `CC/C(=C(\c1ccc(I)cc1)c1ccc(OCCCCCCCCCCN(C)C)cc1)c1ccccc1`, the half-maximal inhibitory concentration (IC50) on Phosphodiesterase 1 [1] turned out to be 1200 nM. At Phosphodiesterase 1 [2], the Relative potency worked out at 1.9. In assay [3], this compound came in with a Binding affinity of 0.4.

`CC/C(=C(\c1ccc(I)cc1)c1ccc(OCCCN(C)C)cc1)c1ccccc1` displayed a half-maximal inhibitory concentration (IC50) on Phosphodiesterase 1 [1] of 2000 nM. In addition, the Relative potency at Phosphodiesterase 1 [2] is 1.2. In addition, in assay [3], the Binding affinity is 8.

As for `CC/C(=C(\c1ccc(I)cc1)c1ccc(OCCCCCCN2CCCC2)cc1)c1ccccc1`, the Relative potency on Phosphodiesterase 1 [4] was found to be 3. Besides, the IC50 at Phosphodiesterase 1 [1] is 500 nM. Moreover, the Binding affinity in assay [3] was 4.

At Phosphodiesterase 1 [4], `CC/C(=C(\c1ccc(I)cc1)c1ccc(OCCCCCCCCCN2CCCC2)cc1)c1ccccc1` had a Relative potency of 7.5. The compound further gave an IC50 at Phosphodiesterase 1 [1] of 200 nM. The same compound showed a Binding affinity in assay [3] of 1.5.
